Test results reported in article PMC11520665 (Critical Care, 2024).
Numbered stars: 1 amine (or outer) side, 2 acyl side, 3 side chain; on linkers, the order of the positions; unused ones are H or OH. Bridge positions count the residues as written; N and C are the ends. Square brackets hold non-standard residues; d marks the D form. Peptide text beside a SMILES is read from it. * marks the point of attachment. Orn(4R-OH,5R-OCH2CH2NMe3+) = C[N+](C)(C)CCO[C@@H](N[*:3])[C@H](O)C[C@H](N[*:1])C(=O)[*:2]; pTerphenylCO(4''-OnC5H11) = CCCCCOc1ccc(-c2ccc(-c3ccc(C(=O)*)cc3)cc2)cc1; hTyr(3S-OH,4S-OH) = N[C@H](C(=O)O)[C@H](O)[C@@H](O)c1ccc(O)cc1; Pro(3S-OH,4S-Me) = C[C@H]1CN[C@H](C(=O)O)[C@H]1O; Hyp = O=C(O)[C@@H]1C[C@@H](O)CN1

Assays:
[1] = Safety: treatment-emergent adverse events; type: in vivo, patients (adults); conditions: safety population
Outline: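 Post-hoc pooled data from two randomised, double-blind, double-dummy trials. The safety population was adults in the ICU at randomisation who received ≥1 dose. Dosing was IV test compound weekly (400 mg Day 1, 200 mg Day 8, optional later 200 mg) or IV comparator echinocandin daily (70 mg Day 1, then 50 mg/day). TEAEs ran from dosing to follow-up, coded MedDRA 23.0, graded mild/moderate/severe, and summarised descriptively.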

[2] = cited from earlier work
[3] = ICU at randomisation, n=46 rezafungin, n=67 caspofungin
[4] = ICU at randomisation, number of events per severity

CCCCCOc1ccc(-c2ccc(-c3ccc(C(=O)N[C@H]4C[C@@H](O)[C@@H](OCC[N+](C)(C)C)NC(=O)[C@@H]5[C@@H](O)[C@@H](C)CN5C(=O)[C@H]([C@@H](C)O)NC(=O)[C@H]([C@H](O)[C@@H](O)c5ccc(O)cc5)NC(=O)[C@@H]5C[C@@H](O)CN5C(=O)[C@H]([C@@H](C)O)NC4=O)cc3)cc2)cc1 [Rezafungin] ({pTerphenylCO(4''-OnC5H11)}-[Orn(4R-OH,5R-OCH2CH2NMe3+)]T[Hyp][hTyr(3S-OH,4S-OH)]T[Pro(3S-OH,4S-Me)]; lactam 1-C)
TEAE: Abdominal abscess, patients [1, 3]: 1 (2.2) n (%) | TEAE: Abdominal pain, patients [1, 3]: 4 (8.7) n (%) | TEAE: Acidosis, patients [1, 3]: 1 (2.2) n (%) | TEAE: Acute kidney injury, patients [1, 3]: 1 (2.2) n (%) | TEAE: Anaemia, patients [1, 3]: 7 (15.2) n (%) | TEAE: Atrial fibrillation, patients [1, 3]: 3 (6.5) n (%) | TEAE: Bradycardia, patients [1, 3]: 1 (2.2) n (%) | TEAE: Constipation, patients [1, 3]: 2 (4.3) n (%) | TEAE: Decubitus ulcer, patients [1, 3]: 3 (6.5) n (%) | TEAE: Deep vein thrombosis, patients [1, 3]: 1 (2.2) n (%) | TEAE: Diarrhoea, patients [1, 3]: 7 (15.2) n (%) | TEAE: Dyspnoea, patients [1, 3]: 0 (0) n (%) | TEAE: Fluid overload, patients [1, 3]: 4 (8.7) n (%) | TEAE: Hyperkalaemia, patients [1, 3]: 2 (4.3) n (%) | TEAE: Hypertension, patients [1, 3]: 3 (6.5) n (%) | TEAE: Hypokalaemia, patients [1, 3]: 4 (8.7) n (%) | TEAE: Hypotension, patients [1, 3]: 3 (6.5) n (%) | TEAE: Insomnia, patients [1, 3]: 4 (8.7) n (%) | TEAE: Multiple organ dysfunction syndrome, patients [1, 3]: 3 (6.5) n (%) | TEAE: Nausea, patients [1, 3]: 4 (8.7) n (%) | TEAE: Peripheral oedema, patients [1, 3]: 3 (6.5) n (%) | TEAE: Pleural effusion, patients [1, 3]: 0 (0) n (%) | TEAE: Pneumonia, patients [1, 3]: 3 (6.5) n (%) | TEAE: Pneumothorax, patients [1, 3]: 0 (0) n (%) | TEAE: Pyrexia, patients [1, 3]: 2 (4.3) n (%) | TEAE: Respiratory failure, patients [1, 3]: 0 (0) n (%) | TEAE: Sepsis, patients [1, 3]: 5 (10.9) n (%) | TEAE: Septic shock, patients [1, 3]: 6 (13.0) n (%) | TEAE: Vomiting, patients [1, 3]: 7 (15.2) n (%) | ≥ 1 TEAE [1, 3]: 41 (89.1) n (%) | ≥ 1 TEAE leading to study/drug discontinuation [1, 3]: 8 (17.4) n (%) | ≥ 1 serious TEAE [1, 3]: 28 (60.9) n (%) | ≥ 1 study drug-related TEAE [1, 3]: 4 (8.7) n (%) | ≥ 1 study drug-related TEAE leading to study/drug discontinuation [1, 3]: 0 (0) n (%) | ≥ 1 study drug-related serious TEAE [1, 3]: 1 (2.2) n (%) | TEAE: Abdominal abscess, event severity (n): mild/moderate/severe [1, 4]: 0/1/0 | TEAE: Abdominal pain, event severity (n): mild/moderate/severe [1, 4]: 1/2/1 | TEAE: Acidosis, event severity (n): mild/moderate/severe [1, 4]: 1/1/0 | TEAE: Acute kidney injury, event severity (n): mild/moderate/severe [1, 4]: 1/1/0 | TEAE: Anaemia, event severity (n): mild/moderate/severe [1, 4]: 2/4/1 | TEAE: Atrial fibrillation, event severity (n): mild/moderate/severe [1, 4]: 1/2/0 | TEAE: Bradycardia, event severity (n): mild/moderate/severe [1, 4]: 0/1/0 | TEAE: Constipation, event severity (n): mild/moderate/severe [1, 4]: 2/0/0 | TEAE: Decubitus ulcer, event severity (n): mild/moderate/severe [1, 4]: 2/1/0 | TEAE: Deep vein thrombosis, event severity (n): mild/moderate/severe [1, 4]: 1/0/0 | TEAE: Diarrhoea, event severity (n): mild/moderate/severe [1, 4]: 6/1/0 | TEAE: Dyspnoea, event severity (n): mild/moderate/severe [1, 4]: 0/0/0 | TEAE: Fluid overload, event severity (n): mild/moderate/severe [1, 4]: 0/3/1 | TEAE: Hyperkalaemia, event severity (n): mild/moderate/severe [1, 4]: 2/0/0 | TEAE: Hypertension, event severity (n): mild/moderate/severe [1, 4]: 2/1/0 | TEAE: Hypokalaemia, event severity (n): mild/moderate/severe [1, 4]: 3/1/0 | TEAE: Hypotension, event severity (n): mild/moderate/severe [1, 4]: 2/1/0 | TEAE: Insomnia, event severity (n): mild/moderate/severe [1, 4]: 3/1/0 | TEAE: Multiple organ dysfunction syndrome, event severity (n): mild/moderate/severe [1, 4]: 0/0/3 | TEAE: Nausea, event severity (n): mild/moderate/severe [1, 4]: 0/4/0 | TEAE: Peripheral oedema, event severity (n): mild/moderate/severe [1, 4]: 3/0/0 | TEAE: Pleural effusion, event severity (n): mild/moderate/severe [1, 4]: 0/0/0 | TEAE: Pneumonia, event severity (n): mild/moderate/severe [1, 4]: 0/0/3 | TEAE: Pneumothorax, event severity (n): mild/moderate/severe [1, 4]: 0/0/0 | TEAE: Pyrexia, event severity (n): mild/moderate/severe [1, 4]: 1/1/0 | TEAE: Respiratory failure, event severity (n): mild/moderate/severe [1, 4]: 0/0/0 | TEAE: Sepsis, event severity (n): mild/moderate/severe [1, 4]: 3/2/1 | TEAE: Septic shock, event severity (n): mild/moderate/severe [1, 4]: 0/1/5 | TEAE: Vomiting, event severity (n): mild/moderate/severe [1, 4]: 4/4/0 | Study drug-related serious TEAEs, events ([1]; each event n = 1): infusion-related reaction | half-life [2]: 120 to 140 h
